{
  "source": "ChEMBL document CHEMBL5653631",
  "about": "“A Potent and Selective ULK1 Inhibitor Suppresses Autophagy and Sensitizes Cancer Cells to Nutrient Stress” (iScience, 2018)",
  "key": {"[1]": {"molecular_target": "Cyclin-dependent kinase 7 (Homo sapiens) (UniProt P50613)", "assay": "Inhibition of human recombinant CDK7 at 40 nM related to control ULK1"}, "[2]": {"molecular_target": "T1, Eukaryotic elongation factor 2 kinase (Homo sapiens) (UniProt O00418)", "T1 sequence (whole entry)": "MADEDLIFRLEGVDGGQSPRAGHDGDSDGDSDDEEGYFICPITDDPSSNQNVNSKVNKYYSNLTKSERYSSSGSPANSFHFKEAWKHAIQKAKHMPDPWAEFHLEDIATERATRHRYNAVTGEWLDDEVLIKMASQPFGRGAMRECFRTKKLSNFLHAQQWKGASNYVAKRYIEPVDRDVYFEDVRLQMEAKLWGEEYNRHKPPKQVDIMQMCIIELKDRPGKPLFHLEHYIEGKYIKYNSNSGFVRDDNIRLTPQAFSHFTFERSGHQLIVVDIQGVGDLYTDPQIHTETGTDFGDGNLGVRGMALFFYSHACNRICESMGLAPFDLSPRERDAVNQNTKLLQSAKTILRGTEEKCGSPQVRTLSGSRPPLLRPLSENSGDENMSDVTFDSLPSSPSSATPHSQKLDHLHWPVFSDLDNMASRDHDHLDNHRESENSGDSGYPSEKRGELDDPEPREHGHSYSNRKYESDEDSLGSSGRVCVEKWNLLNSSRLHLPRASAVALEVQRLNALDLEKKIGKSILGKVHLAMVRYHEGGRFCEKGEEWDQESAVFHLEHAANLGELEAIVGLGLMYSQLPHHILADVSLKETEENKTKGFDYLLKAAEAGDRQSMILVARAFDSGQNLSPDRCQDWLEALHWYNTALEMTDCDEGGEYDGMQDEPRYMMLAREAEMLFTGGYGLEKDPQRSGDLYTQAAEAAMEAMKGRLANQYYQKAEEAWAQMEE", "assay": "Inhibition of human recombinant eEF2K at 40 nM related to control ULK1"}, "[3]": {"molecular_target": "ALK tyrosine kinase receptor (Homo sapiens) (UniProt Q9UM73)", "sequence (Q9UM73 19-1620 limits assumed)": "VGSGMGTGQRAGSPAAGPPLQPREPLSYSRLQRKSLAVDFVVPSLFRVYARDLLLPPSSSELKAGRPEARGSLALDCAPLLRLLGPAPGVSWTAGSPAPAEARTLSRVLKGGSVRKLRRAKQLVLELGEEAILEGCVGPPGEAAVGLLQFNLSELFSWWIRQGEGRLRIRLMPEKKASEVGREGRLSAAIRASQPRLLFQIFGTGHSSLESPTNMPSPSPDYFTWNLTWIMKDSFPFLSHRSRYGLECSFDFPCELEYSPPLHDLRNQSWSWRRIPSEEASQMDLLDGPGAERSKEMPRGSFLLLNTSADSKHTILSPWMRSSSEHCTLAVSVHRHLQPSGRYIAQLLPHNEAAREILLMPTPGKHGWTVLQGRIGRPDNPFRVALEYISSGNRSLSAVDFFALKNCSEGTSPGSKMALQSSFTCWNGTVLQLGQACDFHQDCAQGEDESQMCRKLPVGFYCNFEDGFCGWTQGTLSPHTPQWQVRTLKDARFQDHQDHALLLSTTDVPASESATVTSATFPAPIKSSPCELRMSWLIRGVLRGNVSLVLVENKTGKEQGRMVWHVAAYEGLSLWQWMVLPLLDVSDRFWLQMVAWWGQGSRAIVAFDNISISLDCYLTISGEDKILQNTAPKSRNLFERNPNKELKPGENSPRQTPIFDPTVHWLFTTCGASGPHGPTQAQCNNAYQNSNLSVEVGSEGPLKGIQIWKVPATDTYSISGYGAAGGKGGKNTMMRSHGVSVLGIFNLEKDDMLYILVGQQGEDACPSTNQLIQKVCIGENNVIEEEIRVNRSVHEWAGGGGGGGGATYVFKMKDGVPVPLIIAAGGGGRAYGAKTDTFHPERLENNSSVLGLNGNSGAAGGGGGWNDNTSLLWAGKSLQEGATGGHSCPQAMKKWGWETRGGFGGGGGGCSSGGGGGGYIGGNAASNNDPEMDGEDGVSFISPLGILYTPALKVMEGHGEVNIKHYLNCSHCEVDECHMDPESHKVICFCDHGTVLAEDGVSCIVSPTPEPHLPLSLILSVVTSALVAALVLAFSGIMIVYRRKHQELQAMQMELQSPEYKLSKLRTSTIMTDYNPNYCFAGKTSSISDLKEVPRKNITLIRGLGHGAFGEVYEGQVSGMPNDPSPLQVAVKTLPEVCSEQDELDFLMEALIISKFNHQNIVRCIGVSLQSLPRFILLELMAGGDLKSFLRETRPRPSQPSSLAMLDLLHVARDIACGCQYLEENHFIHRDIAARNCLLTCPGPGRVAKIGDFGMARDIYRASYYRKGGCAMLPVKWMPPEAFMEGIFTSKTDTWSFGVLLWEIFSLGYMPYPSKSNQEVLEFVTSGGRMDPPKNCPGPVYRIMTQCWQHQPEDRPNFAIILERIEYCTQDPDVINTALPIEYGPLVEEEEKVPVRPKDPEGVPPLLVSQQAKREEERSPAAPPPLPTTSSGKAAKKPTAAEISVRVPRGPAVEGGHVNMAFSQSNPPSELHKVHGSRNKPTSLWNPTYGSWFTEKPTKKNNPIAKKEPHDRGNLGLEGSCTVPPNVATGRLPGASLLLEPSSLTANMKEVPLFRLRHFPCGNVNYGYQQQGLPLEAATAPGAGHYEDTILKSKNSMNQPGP", "assay": "Inhibition of human recombinant ALK at 500 nM in presence of ATP by radiometric assay relative to control", "procedure,_shortened": "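Panel of 327 recombinant human kinases in radiometric activity assays, each screened in duplicate at a single inhibitor concentration; percent activity remaining relative to vehicle control, percent inhibition taken as 100 minus activity remaining.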"}, "[4]": {"molecular_target": "Dual specificity tyrosine-phosphorylation-regulated kinase 1A (Homo sapiens) (UniProt Q13627)", "assay": "Inhibition of human recombinant DYRK1A at 500 nM in presence of ATP by radiometric assay relative to control"}, "[5]": {"molecular_target": "Serine/threonine-protein kinase Nek4 (Homo sapiens) (UniProt P51957)", "sequence (P51957 whole entry, looked up)": "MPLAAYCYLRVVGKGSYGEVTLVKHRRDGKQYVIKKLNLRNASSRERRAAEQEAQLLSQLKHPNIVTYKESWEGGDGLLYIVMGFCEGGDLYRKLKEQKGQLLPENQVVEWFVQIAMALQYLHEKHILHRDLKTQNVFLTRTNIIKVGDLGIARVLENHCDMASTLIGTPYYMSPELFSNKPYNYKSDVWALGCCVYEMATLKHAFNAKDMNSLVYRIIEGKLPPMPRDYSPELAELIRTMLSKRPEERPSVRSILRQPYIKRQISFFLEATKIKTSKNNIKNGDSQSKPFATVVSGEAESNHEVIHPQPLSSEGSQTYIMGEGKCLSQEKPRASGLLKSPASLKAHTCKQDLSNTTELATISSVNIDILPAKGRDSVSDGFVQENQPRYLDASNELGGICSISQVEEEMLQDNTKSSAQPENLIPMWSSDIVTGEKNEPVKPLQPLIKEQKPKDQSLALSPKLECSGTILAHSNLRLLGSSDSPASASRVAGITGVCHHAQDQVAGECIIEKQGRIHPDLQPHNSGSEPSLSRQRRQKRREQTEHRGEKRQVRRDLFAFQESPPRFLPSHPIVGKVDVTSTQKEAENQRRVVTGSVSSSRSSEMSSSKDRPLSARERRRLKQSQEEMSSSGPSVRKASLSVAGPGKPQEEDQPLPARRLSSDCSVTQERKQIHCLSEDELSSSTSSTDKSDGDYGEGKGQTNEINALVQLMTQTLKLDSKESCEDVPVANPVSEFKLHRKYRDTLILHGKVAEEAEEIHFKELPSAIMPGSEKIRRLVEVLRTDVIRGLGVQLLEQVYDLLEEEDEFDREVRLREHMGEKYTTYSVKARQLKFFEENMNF", "assay": "Inhibition of human recombinant NEK4 at 500 nM in presence of ATP by radiometric assay relative to control"}, "[6]": {"molecular_target": "Tyrosine-protein kinase ABL2 (Homo sapiens) (UniProt P42684)", "assay": "Inhibition of human recombinant ABL2 at 500 nM related to control ULK1"}, "[7]": {"molecular_target": "Epithelial discoidin domain-containing receptor 1 (Homo sapiens) (UniProt Q08345)", "assay": "Inhibition of human recombinant DDR1 at 500 nM related to control ULK1"}, "[8]": {"molecular_target": "Serine/threonine-protein kinase D2 (Homo sapiens) (UniProt Q9BZL6)", "sequence (Q9BZL6 whole entry, looked up)": "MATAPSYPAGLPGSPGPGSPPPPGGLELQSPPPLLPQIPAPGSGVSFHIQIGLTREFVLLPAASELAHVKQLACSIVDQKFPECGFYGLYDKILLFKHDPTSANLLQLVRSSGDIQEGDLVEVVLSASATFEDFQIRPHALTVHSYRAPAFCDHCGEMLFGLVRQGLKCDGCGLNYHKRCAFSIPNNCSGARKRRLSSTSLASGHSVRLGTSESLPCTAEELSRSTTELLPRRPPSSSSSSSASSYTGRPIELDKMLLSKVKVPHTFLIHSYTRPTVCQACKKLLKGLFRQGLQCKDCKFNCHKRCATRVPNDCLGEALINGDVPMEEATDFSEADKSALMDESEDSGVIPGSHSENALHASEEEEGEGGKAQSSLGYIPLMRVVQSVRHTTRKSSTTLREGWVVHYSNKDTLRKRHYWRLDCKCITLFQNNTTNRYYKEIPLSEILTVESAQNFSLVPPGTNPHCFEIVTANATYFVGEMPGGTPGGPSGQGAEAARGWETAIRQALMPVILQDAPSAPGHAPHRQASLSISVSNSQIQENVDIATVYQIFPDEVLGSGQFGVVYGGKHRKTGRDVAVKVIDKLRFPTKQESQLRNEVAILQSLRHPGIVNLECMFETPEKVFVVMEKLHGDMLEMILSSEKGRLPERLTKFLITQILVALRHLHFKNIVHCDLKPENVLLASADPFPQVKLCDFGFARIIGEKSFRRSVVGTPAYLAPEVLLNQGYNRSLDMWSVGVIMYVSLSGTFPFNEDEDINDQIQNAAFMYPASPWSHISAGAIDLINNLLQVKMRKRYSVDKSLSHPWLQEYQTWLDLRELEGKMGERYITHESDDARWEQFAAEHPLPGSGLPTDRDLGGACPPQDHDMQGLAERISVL", "assay": "Inhibition of human recombinant PKD2 at 500 nM related to control ULK1"}, "[9]": {"molecular_target": "Serine/threonine-protein kinase PAK 5 (Homo sapiens) (UniProt Q9P286)", "sequence (Q9P286 whole entry, looked up)": "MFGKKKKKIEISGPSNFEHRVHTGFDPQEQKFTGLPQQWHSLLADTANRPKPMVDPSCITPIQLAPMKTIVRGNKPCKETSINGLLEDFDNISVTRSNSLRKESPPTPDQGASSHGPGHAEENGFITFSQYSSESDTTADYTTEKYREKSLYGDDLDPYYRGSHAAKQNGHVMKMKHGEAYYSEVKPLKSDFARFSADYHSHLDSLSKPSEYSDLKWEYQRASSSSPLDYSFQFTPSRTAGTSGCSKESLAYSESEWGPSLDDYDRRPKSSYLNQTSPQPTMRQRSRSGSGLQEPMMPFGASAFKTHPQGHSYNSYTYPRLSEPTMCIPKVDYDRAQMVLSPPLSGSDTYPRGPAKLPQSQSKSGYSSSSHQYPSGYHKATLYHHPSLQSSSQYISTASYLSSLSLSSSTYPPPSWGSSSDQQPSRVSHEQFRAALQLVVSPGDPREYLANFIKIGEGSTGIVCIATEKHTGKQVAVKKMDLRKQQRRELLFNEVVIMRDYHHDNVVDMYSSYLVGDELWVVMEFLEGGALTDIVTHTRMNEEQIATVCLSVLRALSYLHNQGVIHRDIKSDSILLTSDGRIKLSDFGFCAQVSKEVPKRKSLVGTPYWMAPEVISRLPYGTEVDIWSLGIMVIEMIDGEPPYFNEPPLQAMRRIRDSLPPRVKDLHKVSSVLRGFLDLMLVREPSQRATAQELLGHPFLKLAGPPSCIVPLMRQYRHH", "assay": "Inhibition of human recombinant PAK5 at 15 nM in presence of ATP by radiometric assay relative to control"}, "[10]": {"molecular_target": "T2, Tyrosine-protein kinase TXK (Homo sapiens) (UniProt P42681)", "T2 sequence (whole entry)": "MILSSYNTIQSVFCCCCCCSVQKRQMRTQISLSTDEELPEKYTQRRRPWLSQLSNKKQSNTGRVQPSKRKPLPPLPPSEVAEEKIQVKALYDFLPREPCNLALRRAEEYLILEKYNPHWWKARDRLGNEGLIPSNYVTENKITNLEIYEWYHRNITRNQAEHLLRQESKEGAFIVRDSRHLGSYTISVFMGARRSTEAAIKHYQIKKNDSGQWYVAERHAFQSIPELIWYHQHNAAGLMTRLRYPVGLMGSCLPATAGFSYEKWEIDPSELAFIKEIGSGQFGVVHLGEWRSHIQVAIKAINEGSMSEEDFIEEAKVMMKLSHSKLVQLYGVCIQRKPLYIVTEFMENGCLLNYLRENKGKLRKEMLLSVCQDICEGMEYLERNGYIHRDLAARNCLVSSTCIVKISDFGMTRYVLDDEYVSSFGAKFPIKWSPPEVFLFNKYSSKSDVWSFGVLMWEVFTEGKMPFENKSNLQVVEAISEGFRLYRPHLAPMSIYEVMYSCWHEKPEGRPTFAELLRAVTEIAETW", "assay": "Inhibition of human recombinant TXK at 15 nM in presence of ATP by radiometric assay relative to control"}, "[11]": {"molecular_target": "T3, Serine/threonine-protein kinase DCLK3 (Homo sapiens) (UniProt Q9C098)", "T3 sequence (whole entry)": "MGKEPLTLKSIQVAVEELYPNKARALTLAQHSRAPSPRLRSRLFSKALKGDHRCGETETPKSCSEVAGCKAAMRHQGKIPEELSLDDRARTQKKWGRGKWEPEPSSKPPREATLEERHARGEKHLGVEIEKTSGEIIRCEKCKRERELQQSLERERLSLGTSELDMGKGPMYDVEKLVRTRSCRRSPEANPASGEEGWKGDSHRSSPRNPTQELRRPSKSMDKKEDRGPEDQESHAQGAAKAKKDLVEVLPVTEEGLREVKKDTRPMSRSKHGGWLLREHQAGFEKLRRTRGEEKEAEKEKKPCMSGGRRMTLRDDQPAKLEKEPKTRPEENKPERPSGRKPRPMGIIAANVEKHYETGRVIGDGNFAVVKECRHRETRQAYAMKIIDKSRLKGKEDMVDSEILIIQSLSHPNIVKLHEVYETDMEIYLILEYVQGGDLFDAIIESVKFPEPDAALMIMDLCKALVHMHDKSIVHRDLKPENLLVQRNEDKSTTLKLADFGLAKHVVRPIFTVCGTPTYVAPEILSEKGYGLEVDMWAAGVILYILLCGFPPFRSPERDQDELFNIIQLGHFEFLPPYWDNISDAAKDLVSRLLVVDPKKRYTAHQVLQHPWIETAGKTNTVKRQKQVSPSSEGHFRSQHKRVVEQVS", "assay": "Inhibition of human recombinant DCAMKL3 at 15 nM related to control ULK1"}, "[12]": {"molecular_target": "Fibroblast growth factor receptor 4 (Homo sapiens) (UniProt P22455)", "sequence (P22455 22-802 limits assumed)": "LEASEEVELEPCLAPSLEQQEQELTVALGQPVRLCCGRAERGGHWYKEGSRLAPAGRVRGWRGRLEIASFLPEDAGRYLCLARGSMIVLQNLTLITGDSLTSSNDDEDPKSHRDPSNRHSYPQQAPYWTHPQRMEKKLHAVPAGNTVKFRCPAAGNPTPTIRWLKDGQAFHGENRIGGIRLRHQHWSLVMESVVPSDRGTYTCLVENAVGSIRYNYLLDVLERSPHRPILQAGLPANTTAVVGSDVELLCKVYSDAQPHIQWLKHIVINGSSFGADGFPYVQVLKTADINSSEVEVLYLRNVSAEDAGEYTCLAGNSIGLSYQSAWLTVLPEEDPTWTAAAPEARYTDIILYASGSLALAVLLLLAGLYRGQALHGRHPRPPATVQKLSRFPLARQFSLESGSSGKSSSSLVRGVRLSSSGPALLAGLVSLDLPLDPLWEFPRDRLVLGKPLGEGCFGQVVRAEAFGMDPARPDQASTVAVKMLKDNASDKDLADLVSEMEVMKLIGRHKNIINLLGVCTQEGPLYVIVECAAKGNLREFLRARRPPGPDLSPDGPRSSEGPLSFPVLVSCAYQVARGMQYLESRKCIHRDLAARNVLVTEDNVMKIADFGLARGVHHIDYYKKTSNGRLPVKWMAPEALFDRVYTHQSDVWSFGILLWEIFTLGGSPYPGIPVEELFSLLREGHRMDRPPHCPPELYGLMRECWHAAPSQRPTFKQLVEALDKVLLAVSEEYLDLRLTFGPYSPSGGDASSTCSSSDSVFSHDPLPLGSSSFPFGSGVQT", "assay": "Inhibition of human recombinant FGFR4 at 15 nM related to control ULK1"}, "[13]": {"molecular_target": "Serine/threonine-protein kinase SIK2 (Homo sapiens) (UniProt Q9H0K1)", "assay": "Inhibition of human recombinant QIK at 15 nM related to control ULK1"}},
  "data": [
    {"smiles": "O=C(N[C@@H](C1CC1)C(F)(F)F)c1cc(-c2cnn3cc(-c4ccc(F)cc4)cnc23)cs1", "values": [
      {"measurement": "fold change (FC)", "setting": "[1]", "result": 0.32},
      {"measurement": "fold change (FC)", "setting": "[2]", "result": 0.1}
    ]},
    {"smiles": "CNC(=O)c1ccccc1Oc1nc(Nc2cc(OC)c(OC)c(OC)c2)ncc1Br", "values": [
      {"measurement": "inhibition", "setting": "[3]", "result": 0, "unit": "%"},
      {"measurement": "inhibition", "setting": "[4]", "result": 1, "unit": "%"},
      {"measurement": "inhibition", "setting": "[5]", "result": 23, "unit": "%"},
      {"measurement": "fold change (FC)", "setting": "[6]", "result": 0.28},
      {"measurement": "fold change (FC)", "setting": "[7]", "result": 0.64},
      {"measurement": "fold change (FC)", "setting": "[8]", "result": 0.16}
    ]},
    {"smiles": "CC(C)[C@H](NC(=O)c1cc(-c2cnn3cc(-c4ccc(OCCN5CCCCC5)cc4)cnc23)cs1)C(F)(F)F", "values": [
      {"measurement": "inhibition", "setting": "[9]", "result": 0, "unit": "%"},
      {"measurement": "inhibition", "setting": "[10]", "result": 59, "unit": "%"},
      {"measurement": "fold change (FC)", "setting": "[11]", "result": 0.4},
      {"measurement": "fold change (FC)", "setting": "[12]", "result": 0},
      {"measurement": "fold change (FC)", "setting": "[13]", "result": 1.02}
    ]}
  ]
}
